ChEMBL document CHEMBL1158343, “Synthesis, antimicrobial and antiviral evaluation of substituted imidazole derivatives” (Eur J Med Chem, 2009)
In brackets after ≈: the same amount, converted by molar mass.

What was measured:
[1] = test system: Mammalian orthoreovirus 1; test: Antiviral activity against Reovirus 1 infected in african green monkey Vero cells assessed as reduction in virus-induced cytopathogenicity after 3 days; type: functional, organism-based; details: Mammalian orthoreovirus 1, Vero, 72 h
Staphylococcus aureus = test: Antimicrobial activity against Staphylococcus aureus after 24 hrs by tube dilution method; type: functional
Method in brief: (§1)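 Tube dilution in DMSO (stock 100 mg/ml) with serial dilutions; incubation 37 °C for 48 h for C. albicans (other organisms' times truncated in text). MIC read as lowest concentration inhibiting visible growth. Norfloxacin (bacteria) and fluconazole (fungi) as reference drugs.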

Coxsackievirus B4 [2] = test: Antiviral activity against Coxsackievirus B4 infected in african green monkey Vero cells assessed as reduction in virus-induced cytopathogenicity after 3 days; type: functional, organism-based; details: Enterovirus B, 72 h
Human alphaherpesvirus 2 = test: Antiviral activity against HSV2 G infected in human HEL cells assessed as reduction in virus-induced cytopathogenicity after 3 days; type: functional, organism-based; details: Human alphaherpesvirus 2, strain G, 72 h
Escherichia coli = test: Antimicrobial activity against Escherichia coli after 24 hrs by tube dilution method; type: functional; method in brief: as §1
[3] = Cytotoxicity against human HEL cells assessed as alteration in cell morphology; type: cell-based
Method in brief: (§2)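 Uninfected cell cultures tested in parallel with the CPE-reduction antiviral assay; cells grown to confluency, then serial compound dilutions added and incubated at 37 °C (3 days in the parallel antiviral set-up). Read-out is microscopic examination of morphology; value is the minimum cytotoxic concentration, the lowest causing a microscopically detectable alteration of normal cell morphology.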

Coxsackievirus B4 [4] = test: Antiviral activity against Coxsackievirus B4 infected in human HeLa cells assessed as reduction in virus-induced cytopathogenicity after 3 days; type: functional, organism-based; details: Enterovirus B, 72 h
Human alphaherpesvirus 1 [5] = test: Antiviral activity against HSV1 KOS infected in human HEL cells assessed as reduction in virus-induced cytopathogenicity after 3 days; type: functional, organism-based; details: Human alphaherpesvirus 1, KOS, 72 h
Candida albicans = test: Antimicrobial activity against Candida albicans after 48 hrs by tube dilution method; type: functional; method in brief: as §1
Sindbis virus = test: Antiviral activity against Sindbis virus infected in african green monkey Vero cells assessed as reduction in virus-induced cytopathogenicity after 3 days; type: functional, organism-based; details: 72 h
Aspergillus niger = test: Antimicrobial activity against Aspergillus niger after 7 days by tube dilution method; type: functional; details: 168 h; method in brief: as §1
[6] = Cytotoxicity against human HeLa cells assessed as alteration in cell morphology; type: cell-based; method in brief: as §2
Bacillus subtilis = test: Antimicrobial activity against Bacillus subtilis after 24 hrs by tube dilution method; type: functional; method in brief: as §1
[7] = Cytotoxicity against african green monkey Vero cells assessed as alteration in cell morphology; type: cell-based; details: chlorocebus sabaeus; method in brief: as §2
Human respirovirus 3 = test: Antiviral activity against Parainfluenza-3 virus infected in african green monkey Vero cells assessed as reduction in virus-induced cytopathogenicity after 3 days; type: functional, organism-based; details: Human respirovirus 3, Vero, 72 h
[8] = test system: Vesicular stomatitis virus; test: Antiviral activity against VSV infected in human HeLa cells assessed as reduction in virus-induced cytopathogenicity after 3 days; type: functional, organism-based; details: 72 h
[9] = test system: Vesicular stomatitis virus; test: Antiviral activity against VSV infected in human HEL cells assessed as reduction in virus-induced cytopathogenicity after 3 days; type: functional, organism-based; details: 72 h
Punta Toro virus = test: Antiviral activity against Punta Toro virus infected in african green monkey Vero cells assessed as reduction in virus-induced cytopathogenicity after 3 days; type: functional, organism-based; details: 72 h
[10] = test system: Respiratory syncytial virus; test: Antiviral activity against RSV infected in human HeLa cells assessed as reduction in virus-induced cytopathogenicity after 3 days; type: functional, organism-based; details: 72 h
Human alphaherpesvirus 1 [11] = test: Antiviral activity against thymidine kinase-deficient acyclovir-resistant HSV1 KOS infected in human HEL cells assessed as reduction in virus-induced cytopathogenicity after 3 days; type: functional, organism-based; details: Human alphaherpesvirus 1, KOS, 72 h

SMILES	EC50 [1] [µg/mL]	MBC (Staphylococcus aureus) [µM]	MIC (Staphylococcus aureus) [µM]	EC50 (Coxsackievirus B4 [2]) [µg/mL]	EC50 (Human alphaherpesvirus 2) [µg/mL]	MBC (Escherichia coli) [µM]	MIC (Escherichia coli) [µM]	MCC [3] [µg/mL]	EC50 (Coxsackievirus B4 [4]) [µg/mL]	EC50 (Human alphaherpesvirus 1 [5]) [µg/mL]	MFC (Candida albicans) [µM]	MIC (Candida albicans) [µM]	EC50 (Sindbis virus) [µg/mL]	MFC (Aspergillus niger) [µM]	MIC (Aspergillus niger) [µM]	MCC [6] [µg/mL]	MBC (Bacillus subtilis) [µM]	MIC (Bacillus subtilis) [µM]	MCC [7] [µg/mL]	EC50 (Human respirovirus 3) [µg/mL]	also measured
O=C(c1ccc([N+](=O)[O-])cc1)n1ccnc1-c1ccc(Cl)cc1	> 100	152 (≈ 49.8 µg/mL)	38 (≈ 12.5 µg/mL)	> 100	> 100	305 (≈ 100 µg/mL)	38 (≈ 12.5 µg/mL)	> 100	45 (≈ 137 µM)	> 100	152 (≈ 49.8 µg/mL)	19 (≈ 6.23 µg/mL)	> 100	76 (≈ 24.9 µg/mL)	4 (≈ 1.31 µg/mL)	> 100	305 (≈ 100 µg/mL)	19 (≈ 6.23 µg/mL)	> 100	> 100	EC50 [8]: > 100 µg/mL; EC50 [9]: > 100 µg/mL; EC50 (Punta Toro virus): > 100 µg/mL; EC50 [10]: > 100 µg/mL; EC50 (Human alphaherpesvirus 1 [11]): > 100 µg/mL
O=C(c1ccccc1Br)n1ccnc1-c1ccccc1[N+](=O)[O-]	> 100	268 (≈ 99.7 µg/mL)	2 (≈ 0.744 µg/mL)	> 100	> 100	268 (≈ 99.7 µg/mL)	33 (≈ 12.3 µg/mL)	> 100	> 100	> 100	268 (≈ 99.7 µg/mL)	33 (≈ 12.3 µg/mL)	> 100	67 (≈ 24.9 µg/mL)	4 (≈ 1.49 µg/mL)	> 100	268 (≈ 99.7 µg/mL)	2 (≈ 0.744 µg/mL)	> 100	> 100	EC50 [8]: > 100 µg/mL; EC50 [9]: > 100 µg/mL; EC50 (Punta Toro virus): > 100 µg/mL; EC50 [10]: > 100 µg/mL; EC50 (Human alphaherpesvirus 1 [11]): > 100 µg/mL
COc1ccc(-c2nccn2C(=O)c2ccccc2Br)cc1	> 100	134 (≈ 47.9 µg/mL)	16 (≈ 5.72 µg/mL)	> 100	> 100	628 (≈ 224 µg/mL)	33 (≈ 11.8 µg/mL)	> 100	> 100	> 100	134 (≈ 47.9 µg/mL)	16 (≈ 5.72 µg/mL)	> 100	134 (≈ 47.9 µg/mL)	16 (≈ 5.72 µg/mL)	> 100	628 (≈ 224 µg/mL)	16 (≈ 5.72 µg/mL)	> 100	> 100	EC50 [8]: > 100 µg/mL; EC50 [9]: > 100 µg/mL; EC50 (Punta Toro virus): > 100 µg/mL; EC50 [10]: > 100 µg/mL; EC50 (Human alphaherpesvirus 1 [11]): > 100 µg/mL
O=C(O)c1ccccc1-c1nccn1C(=O)c1ccc([N+](=O)[O-])cc1	> 100	18 (≈ 6.07 µg/mL)	2 (≈ 0.675 µg/mL)	> 100	> 100	18 (≈ 6.07 µg/mL)	2 (≈ 0.675 µg/mL)	> 100	> 100	> 100	256 (≈ 86.3 µg/mL)	18 (≈ 6.07 µg/mL)	> 100	148 (≈ 49.9 µg/mL)	9 (≈ 3.04 µg/mL)	> 100	18 (≈ 6.07 µg/mL)	2 (≈ 0.675 µg/mL)	> 100	> 100	EC50 [8]: > 100 µg/mL; EC50 [9]: > 100 µg/mL; EC50 (Punta Toro virus): > 100 µg/mL; EC50 [10]: > 100 µg/mL; EC50 (Human alphaherpesvirus 1 [11]): > 100 µg/mL
COc1ccc(-c2nccn2C(=O)c2ccc([N+](=O)[O-])cc2)cc1	> 100	18 (≈ 5.82 µg/mL)	2 (≈ 0.647 µg/mL)	> 100	> 100	147 (≈ 47.5 µg/mL)	18 (≈ 5.82 µg/mL)	> 100	> 100	> 100	147 (≈ 47.5 µg/mL)	18 (≈ 5.82 µg/mL)	> 100	147 (≈ 47.5 µg/mL)	9 (≈ 2.91 µg/mL)	> 100	18 (≈ 5.82 µg/mL)	2 (≈ 0.647 µg/mL)	> 100	> 100	EC50 [8]: > 100 µg/mL; EC50 [9]: > 100 µg/mL; EC50 (Punta Toro virus): > 100 µg/mL; EC50 [10]: > 100 µg/mL; EC50 (Human alphaherpesvirus 1 [11]): > 100 µg/mL
O=C(c1ccc([N+](=O)[O-])cc1)n1ccnc1-c1ccccc1[N+](=O)[O-]	> 100	295 (≈ 99.8 µg/mL)	36 (≈ 12.2 µg/mL)	> 100	> 100	295 (≈ 99.8 µg/mL)	36 (≈ 12.2 µg/mL)	> 100	> 100	> 100	295 (≈ 99.8 µg/mL)	36 (≈ 12.2 µg/mL)	> 100	73 (≈ 24.7 µg/mL)	4 (≈ 1.35 µg/mL)	> 100	295 (≈ 99.8 µg/mL)	36 (≈ 12.2 µg/mL)	> 100	> 100	EC50 [8]: > 100 µg/mL; EC50 [9]: > 100 µg/mL; EC50 (Punta Toro virus): > 100 µg/mL; EC50 [10]: > 100 µg/mL; EC50 (Human alphaherpesvirus 1 [11]): > 100 µg/mL
O=C(c1ccc([N+](=O)[O-])cc1)n1ccnc1-c1cccc(Cl)c1	> 100	305 (≈ 100 µg/mL)	38 (≈ 12.5 µg/mL)	> 100	> 100	305 (≈ 100 µg/mL)	38 (≈ 12.5 µg/mL)	> 100	> 100	> 100	304 (≈ 99.6 µg/mL)	38 (≈ 12.5 µg/mL)	> 100	152 (≈ 49.8 µg/mL)	19 (≈ 6.23 µg/mL)	> 100	305 (≈ 100 µg/mL)	38 (≈ 12.5 µg/mL)	> 100	> 100	EC50 [8]: > 100 µg/mL; EC50 [9]: > 100 µg/mL; EC50 (Punta Toro virus): > 100 µg/mL; EC50 [10]: > 100 µg/mL; EC50 (Human alphaherpesvirus 1 [11]): > 100 µg/mL
O=C(c1ccc([N+](=O)[O-])cc1)n1ccnc1-c1ccccc1Cl	> 100	19 (≈ 6.23 µg/mL)	2 (≈ 0.655 µg/mL)	> 100	> 100	19 (≈ 6.23 µg/mL)	2 (≈ 0.655 µg/mL)	> 100	> 100	> 100	152 (≈ 49.8 µg/mL)	38 (≈ 12.5 µg/mL)	> 100	76 (≈ 24.9 µg/mL)	9 (≈ 2.95 µg/mL)	> 100	19 (≈ 6.23 µg/mL)	2 (≈ 0.655 µg/mL)	> 100	> 100	EC50 [8]: > 100 µg/mL; EC50 [9]: > 100 µg/mL; EC50 (Punta Toro virus): > 100 µg/mL; EC50 [10]: > 100 µg/mL; EC50 (Human alphaherpesvirus 1 [11]): > 100 µg/mL
